Experimental data published in ChEMBL document CHEMBL5137029, “Chemically Tuning Resveratrol for the Effective Killing of Gram-Positive Pathogens” (J Nat Prod, 2022).
Values after ≈ are worked out from the molar mass of the structure shown. Active and inactive are the calls of the source. The calls are words filed in the database; no cut-off is given here.

Key:
[1] = system: Bacillus cereus; assay: Antibacterial activity against Bacillus cereus ATCC 10987 assessed as reduction in intracellular ATP levels at 100 uM measured upto 120 min by BacTiter-Glo luminescent cell viability assay; format: functional, organism-based
Procedure, shortened: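 B. cereus ATCC10987 was grown in LB at 37 °C to OD600 1, washed three times in G-HEPES, and resuspended in cMHB at OD600 0.25. Cells were exposed at 37 °C to compounds at 32 μM or to CCCP (100 μM, positive control). At 30, 60 and 120 min, BacTiter-Glo luminescence was read. ATP was normalised to OD600 and expressed as % of untreated cells. Run in triplicate.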

[2] = Selectivity index, ratio of IC50 for cytotoxicity against human MRC5 cells to MIC for antibacterial activity against Enterococcus faecalis; format: toxicity, cell-based; details: read-out: Selectivity Index
[3] = system: Enterococcus faecalis; assay: Bactericidal activity against Enterococcus faecalis V583 measured upto 24 hrs by CLSI based broth microdilution method; format: functional
Procedure, shortened: (§1)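 Each well then used as a 10% inoculum into fresh cMHB and incubated at 37 °C for 24 h. No regrowth in the MIC range was scored bactericidal, regrowth bacteriostatic. Triplicate.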

[4] = system: Bacillus cereus; assay: Inhibition of electron transport chain in Bacillus cereus ATCC 10987 by measuring reduction of resazurin upto 120 min by resazurin dye based assay; details: DDE = dose-dependent effect
Procedure, shortened: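 B. cereus grown in LB to OD600 1, washed and resuspended in cMHB at OD600 0.2 with 100 μg/mL resazurin. Compounds added at the indicated concentrations; resorufin fluorescence (ex/em 550/590 nm) read every 5 min for 125 min. CCCP at 400, 200, 100 μM positive control; untreated cells and medium with resazurin negative controls; triplicate.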

[5] = system: Staphylococcus aureus; assay: Antibacterial activity against Staphylococcus aureus LMG 10147 incubated for 20 hrs by CLSI based broth microdilution method; format: functional
[6] = system: Clostridium botulinum; assay: Antibacterial activity against Clostridium botulinum CECT551 incubated for 24 hrs by CLSI based broth microdilution method; format: functional
[7] = system: Bacillus cereus; assay: Bactericidal activity against Bacillus cereus ATCC 10987 measured upto 24 hrs by CLSI based broth microdilution method; format: functional; procedure, shortened: as §1
[8] = system: Enterococcus faecalis; assay: Bactericidal activity against Enterococcus faecalis V583 at 16 uM measured upto 24 hrs by CLSI based broth microdilution method; format: functional, organism-based; procedure, shortened: as §1
[9] = Antibacterial activity against Clostridium-ihumii AP5 incubated for 24 hrs by CLSI based broth microdilution method; format: functional
[10] = system: Escherichia coli; assay: Antimicrobial activity against Escherichia coli LMG […] incubated for 20 hrs by CLSI based broth microdilution method; format: functional
[11] = system: Enterococcus faecalis; assay: Antibacterial activity against Enterococcus faecalis LMG 08222 incubated for 20 hrs by CLSI based broth microdilution method; format: functional
[12] = system: Bacillus cereus; assay: Antibacterial activity against Bacillus cereus ATCC 10987 incubated for 20 hrs by CLSI based broth microdilution method; format: functional
[13] = system: Bacillus cereus; assay: Antibacterial activity against Bacillus cereus ATCC 10987 assessed as decrease in membrane integrity at 2x MIC incubated for 18 hrs by propidium iodide staining assay; format: functional, organism-based
Procedure, shortened: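 B. cereus grown 18 h in LB at 37 °C, washed in 5 mM HEPES pH 7.4 + 5 mM glucose, OD600 0.5, loaded with 10 μg/mL propidium iodide for 10 min. […] Gramicidin S positive control; triplicate.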

[14] = Selectivity index, ratio of IC50 for cytotoxicity against human MRC5 cells to MIC for antibacterial activity against Staphylococcus aureus; format: toxicity, cell-based; details: read-out: Selectivity Index
[15] = Selectivity index, ratio of IC50 for cytotoxicity against human MRC5 cells to MIC for antibacterial activity against Bacillus cereus; format: toxicity, cell-based; details: read-out: Selectivity Index
[16] = Selectivity index, ratio of IC50 for cytotoxicity against human MRC5 cells to MIC for antibacterial activity against Clostridium tetani; format: toxicity, cell-based; details: read-out: Selectivity Index
[17] = (§2) Hemolytic activity in human erythrocytes at […] incubated for 1 hrs; format: toxicity, cell-based, Erythrocyte; details: erythrocytes, read-out: Activity
[18] = system: Escherichia coli; assay: Antimicrobial activity against Escherichia coli LMG […] in presence of outer membrane disturbing peptide L-11 incubated for 20 hrs by CLSI based broth microdilution method; format: functional
[19] = system: Staphylococcus aureus; assay: Antibacterial activity against Staphylococcus aureus LMG 8224 incubated for 20 hrs by CLSI based broth microdilution method; format: functional
[20] = system: Clostridioides difficile; assay: Antibacterial activity against Clostridium difficile CECT531 incubated for 24 hrs by CLSI based broth microdilution method; format: functional
[21] = system: Enterococcus faecalis; assay: Antibacterial activity against Enterococcus faecalis LMG 16216 incubated for 20 hrs by CLSI based broth microdilution method; format: functional
[22] = system: Clostridium beijerinckii; assay: Antibacterial activity against Clostridium beijerinckii B504 incubated for 24 hrs by CLSI based broth microdilution method; format: functional
[23] = system: Bacillus cereus; assay: Antibacterial activity against Bacillus cereus ATCC 10987 assessed as membrane potential change at 0.5 to 2X MIC incubated for 20 mins by DiSC3(5) staining based assay; format: functional, organism-based
Procedure, shortened: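 B. cereus grown in LB to OD600 1, washed in glucose-HEPES pH 7.4, OD600 0.5, loaded with 2 μM DiSC3(5) for 20 min at 37 °C for baseline. […] Gramicidin S positive control; untreated cells and dye-only medium negative controls; triplicate.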

[24] = Cytotoxicity against human MRC5 cells assessed as cellular metabolism incubated for 72 hrs by MTT assay; format: toxicity, cell-based
Procedure, shortened: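 MRC-5 cells in DMEM (1 g/L glucose) with 10% heat-inactivated FBS, 2 mM glutamine, penicillin/streptomycin, at 37 °C, 5% CO2. 5 × 10^3 cells/well seeded with increasing compound concentrations, 72 h. MTT added for 4 h, formazan dissolved in DMSO, A570 read. Sigmoidal fit for 50% growth reduction vs untreated; three independent experiments in triplicate.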

[25] = system: Bacillus cereus; assay: Bactericidal activity against Bacillus cereus ATCC 10987 at 16 uM measured upto 24 hrs by CLSI based broth microdilution method; format: functional, organism-based; procedure, shortened: as §1
[26] = system: Staphylococcus aureus; assay: Bactericidal activity against Staphylococcus aureus LMG 8224 measured upto 24 hrs by CLSI based broth microdilution method; format: functional; procedure, shortened: as §1
[27] = system: Clostridium perfringens; assay: Antibacterial activity against Clostridium perfringens CECT376 incubated for 24 hrs by CLSI based broth microdilution method; format: functional
[28] = system: Staphylococcus aureus; assay: Antibacterial activity against Staphylococcus aureus LMG 15975 incubated for 20 hrs by CLSI based broth microdilution method; format: functional
[29] = system: Staphylococcus aureus; assay: Bactericidal activity against Staphylococcus aureus LMG 8224 at 16 uM measured upto 24 hrs by CLSI based broth microdilution method; format: functional, organism-based; procedure, shortened: as §1
[30] = system: Bacillus cereus; assay: Antibacterial activity against Bacillus cereus ATCC 14579 incubated for 20 hrs by CLSI based broth microdilution method; format: functional
[31] = system: Clostridium tetani; assay: Antibacterial activity against Clostridium tetani CECT 4629 incubated for 24 hrs by CLSI based broth microdilution method; format: functional
[32] = system: Enterococcus faecalis; assay: Antibacterial activity against Enterococcus faecalis V583 incubated for 20 hrs by CLSI based broth microdilution method; format: functional
[33] = system: Erythrocyte; assay: as §2; format: toxicity, cell-based; details: erythrocyte, 1 h, […]
[34] = system: Bacillus cereus; assay: Antibacterial activity against Bacillus cereus ATCC 10987 assessed as reduction in intracellular ATP levels measured upto 120 min by BacTiter-Glo luminescent cell viability assay; format: functional, organism-based
Procedure, shortened: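 B. cereus grown in LB to OD600 1, washed in G-HEPES, resuspended in cMHB at OD600 0.25, treated with 32 μM compound at 37 °C. At 30, 60, 120 min samples mixed with BacTiter-Glo, 5 min room temperature, luminescence read. ATP normalized to OD600, as % of untreated control. CCCP 100 μM positive control; triplicate.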

[35] = system: Bacillus cereus; assay: Bactericidal activity against Bacillus cereus ATCC 10987 at 64 uM measured upto 24 hrs by CLSI based broth microdilution method; format: functional, organism-based; procedure, shortened: as §1
[36] = system: Enterococcus faecalis; assay: Bactericidal activity against Enterococcus faecalis V583 at 32 uM measured upto 24 hrs by CLSI based broth microdilution method; format: functional, organism-based; procedure, shortened: as §1
[37] = system: Staphylococcus aureus; assay: Bactericidal activity against Staphylococcus aureus LMG 8224 at […] measured upto 24 hrs by CLSI based broth microdilution method; format: functional, organism-based; details: dose 128.0 µM
[38] = system: Bacillus cereus; assay: Bactericidal activity against Bacillus cereus ATCC 10987 at […] measured upto 24 hrs by CLSI based broth microdilution method; format: functional, organism-based; details: dose 128.0 µM
[39] = system: Enterococcus faecalis; assay: Bactericidal activity against Enterococcus faecalis V583 at […] measured upto 24 hrs by CLSI based broth microdilution method; format: functional, organism-based; details: dose 128.0 µM

Compound | inhibition [4] | MIC [5] [µM] | MIC [6] [µM] | MIC [9] [µM] | MIC [11] [µM] | MIC [12] [µM] | Activity [13] | MIC [19] [µM] | MIC [20] [µM] | MIC [21] [µM] | MIC [22] [µM] | Activity [23] | IC50 at 72 h [24] [µM] | Activity [25] | MIC [27] [µM] | MIC [28] [µM] | MIC [30] [µM] | MIC [31] [µM] | MIC [32] [µM] | further results
N#CC(C#N)=NNc1cccc(Cl)c1 |  |  |  |  |  |  |  |  |  |  |  |  |  |  |  |  |  |  |  | Activity [1]: Active
CC(C)(C)[Si](C)(C)Oc1ccc(/C=C/c2cc(O)cc(O)c2)cc1 | Dde | 8 (≈ 2.74 µg/mL) | 13.3 (≈ 4.56 µg/mL) | 16 (≈ 5.48 µg/mL) | 6.6 (≈ 2.26 µg/mL) | 8 (≈ 2.74 µg/mL) | Active | 8 (≈ 2.74 µg/mL) | 21.3 (≈ 7.3 µg/mL) | 8 (≈ 2.74 µg/mL) | 10.6 (≈ 3.63 µg/mL) | Active | 15.5 | Active | 13.3 (≈ 4.56 µg/mL) | 8 (≈ 2.74 µg/mL) | 4 (≈ 1.37 µg/mL) | 5.3 (≈ 1.82 µg/mL) | 8 (≈ 2.74 µg/mL) | selectivity ratio [2]: 2; MIC [3]: 32 µM (≈ 11 µg/mL); MIC [7]: 32 µM (≈ 11 µg/mL); Activity [8]: Active; MIC [10]: > 128 µM; selectivity ratio [14]: 2; selectivity ratio [15]: 2; selectivity ratio [16]: 2; hemolysis at 1 h, […] [17]: 12.7%; MIC [18]: 13.3 µM; MIC [26]: 32 µM (≈ 11 µg/mL); Activity [29]: Active
CCCCOc1cc(/C=C/c2ccc(OS(=O)(=O)O)cc2)cc(OS(=O)(=O)O)c1 | Dde |  |  |  |  |  | Active |  |  |  |  | Active |  | Active |  |  |  |  |  | Activity [33]: Non-Toxic
GENTAMICIN |  |  |  |  |  | 4 |  | 1 | > 32 |  |  |  |  |  | > 32 |  |  |  | > 32 | 
CC(C)[Si](Oc1cc(O)cc(/C=C/c2ccc(O)cc2)c1)(C(C)C)C(C)C |  |  |  |  |  |  | Active |  |  |  |  | Active |  | Active |  |  |  |  |  | MIC [3]: 32 µM (≈ 12.3 µg/mL); MIC [7]: 32 µM (≈ 12.3 µg/mL); Activity [8]: Active; MIC [26]: 32 µM (≈ 12.3 µg/mL); Activity [34]: Active; Activity [29]: Active
CCCCOc1cc(O)cc(/C=C/c2ccc(O)cc2)c1 |  | 64 (≈ 18.2 µg/mL) | 32 (≈ 9.1 µg/mL) | 64 (≈ 18.2 µg/mL) | 128 (≈ 36.4 µg/mL) | 32 (≈ 9.1 µg/mL) |  | 64 (≈ 18.2 µg/mL) | 64 (≈ 18.2 µg/mL) | 128 (≈ 36.4 µg/mL) | 26.6 (≈ 7.56 µg/mL) |  |  |  | 64 (≈ 18.2 µg/mL) | 32 (≈ 9.1 µg/mL) | 32 (≈ 9.1 µg/mL) | 16 (≈ 4.55 µg/mL) | 128 (≈ 36.4 µg/mL) | 
CC(C)[Si](Oc1ccc(/C=C/c2cc(O)cc(O)c2)cc1)(C(C)C)C(C)C | Dde |  |  |  |  |  | Active |  |  |  |  | Active |  |  |  |  |  |  |  | Activity [35]: Active; Activity [36]: Active; Activity [37]: Active
Oc1ccc(/C=C/c2cc(O)cc(O)c2)cc1 [RESVERATROL] |  |  |  |  |  |  |  |  |  |  |  | Active |  |  |  |  |  |  |  | Activity [38]: Active; Activity [33]: Non-Toxic; Activity [37]: Active; Activity [39]: Active
CC[Si](CC)(CC)Oc1cc(O)cc(/C=C/c2ccc(O)cc2)c1 |  |  |  |  |  |  |  |  |  |  |  |  | 21.3 |  |  |  |  |  |  | 
CC(C)(C)[Si](C)(C)Oc1cc(O)cc(/C=C/c2ccc(O)cc2)c1 |  | 16 (≈ 5.48 µg/mL) | 16 (≈ 5.48 µg/mL) | 32 (≈ 11 µg/mL) | 8 (≈ 2.74 µg/mL) | 16 (≈ 5.48 µg/mL) |  | 16 (≈ 5.48 µg/mL) | 26.6 (≈ 9.11 µg/mL) | 16 (≈ 5.48 µg/mL) | 26.6 (≈ 9.11 µg/mL) |  | 2.7 |  | 32 (≈ 11 µg/mL) | 16 (≈ 5.48 µg/mL) | 16 (≈ 5.48 µg/mL) | 6.6 (≈ 2.26 µg/mL) | 16 (≈ 5.48 µg/mL) | hemolysis at 1 h, […] [17]: 18.4%
